Usually logP stands for a log measure of how a compound divides between an organic and an aqueous phase. Low readings indicate lower lipophilicity, high ones higher lipophilicity. A word on the logD: it is the decadic logarithm of the distribution of all forms, ionised or not, between an organic phase and buffer at a given pH. Low readings indicate lower lipophilicity, high ones higher lipophilicity. What is called Ki is the equilibrium dissociation constant of an inhibitor or competing ligand from its target.

In series [1] the test system is C6. Briefly: Induction of pregnenolone synthesis in rat C6 cells at 40 uM after 2 hrs by ELISA relative to control. In kind it is functional. The procedure, abridged: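 Rat C6 glioma cells were exposed to ligand at 40 μM. Released pregnenolone was measured by competitive ELISA and expressed as % above control. Mean ± SEM of at least three independent experiments.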
For orientation: ELISA stands for enzyme-linked immunosorbent assay.

The species entered for series [2] is Rattus norvegicus. Briefly: Ex vivo binding affinity to TSPO in AMPA lesioned rat assessed as increase in ipsi to contralateral ratio by auto radiography. In kind it is functional, organism-based.
Series [3] deals with Striatum. The experiment in a line: Drug uptake in rat striatum after 1-2 mins post injection. In kind it is ADME, tissue-based. The settings on record: in vivo.
Series [4] deals with Striatum. The experiment in a line: Drug uptake in AMPA lesioned rat striatum after 1-2 mins post injection. The class given is ADME, tissue-based. The following applies: in vivo.
The test system of series [5] is Brain. The experiment in a line: Ratio of drug uptake in ipsi to contralateral side of AMPA lesioned rat brain after 60 mins post injection. The following applies: in vivo, 1 h. In kind it is ADME, tissue-based. The gist of the method: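 MicroPET imaging of rats with AMPA-induced brain lesions after injection of the fluorine-18-labelled radiotracer. Uptake in the lesioned (ipsilateral) striatal area is compared with the corresponding area of the intact contralateral hemisphere at 60 min post-injection. Time-activity curves are followed for lesioned and non-lesioned striatum over the scan.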

Series [6] in a line: Octanol-water partition coefficient, log P of the compound by shake flask method. In kind it is physicochemical. The gist of the method:
(§1)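 Shake-flask partition of the [18F]-labelled radioligand. Log D7.4 was measured between n-octanol and buffer pH 7.4, and log P between n-octanol and water.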

The nature of series [7]: Octanol-buffer partition coefficient, log D of the compound at pH 7.4 by shake flask method. The class given is physicochemical. The gist of the method: as §1
The species entered for series [8] is Rattus norvegicus. The experiment in a line: Displacement of [3H]Flunitrazepam from CBR in rat cerebral cortex at 0.1 uM. The class given is tissue-based. The gist of the method:
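Competition binding against [3H]flunitrazepam, a reference central benzodiazepine receptor ligand, in a rat cerebral cortex homogenate screen. […]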
In general terms: Displacement assays read how much labelled ligand stays bound in the presence of the test substance.

Series [9] has as its target T1, Translocator protein (Rattus norvegicus, UniProt P16257). Briefly: Displacement of [3H]PK11195 from TSPO in rat heart membrane homogenate. In kind it is cell membranes.
In series [10] the target is Translocator protein (Homo sapiens, UniProt P30536). Briefly: Displacement of [3H]PK11195 from TSPO in human HEK293 mitochondrial fraction.
Sequence of Translocator protein (Homo sapiens, UniProt P30536) (P30536 whole entry): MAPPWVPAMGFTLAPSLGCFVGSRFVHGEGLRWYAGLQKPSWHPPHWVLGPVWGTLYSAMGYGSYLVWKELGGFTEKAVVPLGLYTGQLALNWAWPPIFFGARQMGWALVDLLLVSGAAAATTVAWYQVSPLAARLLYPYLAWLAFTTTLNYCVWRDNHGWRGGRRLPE
For series [11], the target named is T1, Translocator protein. Briefly: Displacement of [3H]PK11195 from TSPO in rat kidney mitochondrial fraction. The class given is tissue-based.

The source made the active and inactive calls. No cut-off for these calls is given here. Where only a bound is given, the exact number is not on record here.

T1 sequence (P16257 whole entry, looked up): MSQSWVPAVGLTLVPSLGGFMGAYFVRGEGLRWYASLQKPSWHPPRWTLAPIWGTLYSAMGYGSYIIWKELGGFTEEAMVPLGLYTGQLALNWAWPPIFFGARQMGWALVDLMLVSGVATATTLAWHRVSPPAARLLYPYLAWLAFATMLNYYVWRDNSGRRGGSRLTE

In [1], `CCC(C)N(C)C(=O)c1cc2ccccc2c(-c2ccccc2Cl)n1` (configuration not stated) [PK-11195] yielded an Activity of 37%. The outcome in series [2] was inactive.
For the molecule `COc1ccccc1CN(C(C)=O)c1cnc([18F])cc1Oc1ccccc1`, the Drug uptake entry in series [3] and in series [4] was “Active” in each case. Also, the Ratio in series [5] was found to be 2.2. For the same molecule, in [6], the logP was determined as 2.77. This molecule yielded a logD in series [7] of 2.82.
Take `CCOC(=O)c1ncn2c1CN(C)C(=O)c1cc(F)ccc1-2`: in series [2], the outcome was Active.
On to `COc1ccccc1CN(C(C)=O)c1cnc(F)cc1Oc1ccccc1`, for which the Activity is < 10% in [8] and 16.45% in series [1]. For the same molecule, the Ki in [9] came out at 0.44 nM; in series [10], 1.19 nM; in series [11] it was 3.9 nM. The outcome in series [2] was inactive. Further, the outcome in [2] (tested as the 18F-labelled form) was Active.
With `CCC(C)N([11CH3])C(=O)c1cc2ccccc2c(-c2ccccc2Cl)n1` (configuration not stated), the Drug uptake result in series [3] and in series [4] was “Active” throughout.

These data come from ChEMBL document CHEMBL1817668, “Synthesis of 6-[¹⁸F]fluoro-PBR28, a novel radiotracer for imaging the TSPO 18 kDa with PET” (Bioorg Med Chem Lett, 2011).
